{
  "source": "ChEMBL document CHEMBL1145462",
  "about": "“In vivo pharmacodynamic activity of the glycopeptide dalbavancin” (Antimicrob Agents Chemother, 2007)",
  "key": {"Staphylococcus aureus [1]": {"tested_on": "Staphylococcus aureus", "test": "Bactericidal activity against […] Staphylococcus aureus ATCC 29213 infected neutropenic Swiss ICR mouse thigh infection model assessed as drug level causing 1-log reduction of bacterial count at 10 mg/kg, ip dosed every 72 hrs", "type": "functional", "details": "route intraperitoneal", "how_it_was_run": "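Neutropenic thigh-infected mice were treated ip starting 2 h post-infection for 144 h, with doses given q24h or q72h. Thigh CFU were fitted to a sigmoid Hill Emax model by nonlinear least squares. The dose giving a 1-log10 reduction versus start-of-therapy counts was derived from the fit, together with the free-drug 24-h AUC/MIC.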"}, "Staphylococcus aureus [2]": {"tested_on": "Staphylococcus aureus", "test": "Bactericidal activity against […] Staphylococcus aureus ATCC 29213 infected neutropenic Swiss ICR mouse thigh infection model assessed as drug level causing 2-log reduction of bacterial count at 10 mg/kg, ip dosed every 72 hrs", "type": "functional", "details": "route intraperitoneal"}, "Staphylococcus aureus [3]": {"tested_on": "Staphylococcus aureus", "test": "AUC/MIC ratio of Staphylococcus aureus 33591 infected neutropenic mouse thigh infection model at 22.3 mg/kg, ip administered every 24 hrs by static effect experiment", "type": "functional", "details": "route intraperitoneal"}, "Staphylococcus aureus [4]": {"tested_on": "Staphylococcus aureus", "test": "AUC/MIC ratio of methicillin-resistant Staphylococcus aureus infected neutropenic mouse thigh infection model at 37.7 mg/kg, ip administered every 24 hrs by static effect experiment", "type": "functional", "details": "route intraperitoneal"}, "Staphylococcus aureus [5]": {"tested_on": "Staphylococcus aureus", "test": "AUC/MBC ratio of Staphylococcus aureus Smith infected neutropenic mouse thigh infection model at 33.5 mg/kg, ip administered every 24 hrs by static effect experiment", "type": "functional", "details": "route intraperitoneal"}, "Staphylococcus aureus [6]": {"tested_on": "Staphylococcus aureus", "test": "AUC/MBC ratio of Staphylococcus aureus ATCC 25923 infected neutropenic mouse thigh infection model at 160 mg/kg, ip administered every 72 hrs by static effect experiment", "type": "functional", "details": "route intraperitoneal"}, "Streptococcus pneumoniae [7]": {"tested_on": "Streptococcus pneumoniae", "test": "AUC/MIC ratio of Streptococcus pneumoniae 1199 infected neutropenic mouse thigh infection model at 0.49 mg/kg, ip administered every 24 hrs by 1-log killing experiment", "type": "functional", "details": "route intraperitoneal"}, "Staphylococcus aureus [8]": {"tested_on": "Staphylococcus aureus", "test": "AUC/MIC ratio of Staphylococcus aureus 33591 infected neutropenic mouse thigh infection model at 27.7 mg/kg, ip administered every 24 hrs by 1-log killing experiment", "type": "functional", "details": "route intraperitoneal"}, "Staphylococcus aureus [9]": {"tested_on": "Staphylococcus aureus", "test": "AUC/MBC ratio of Staphylococcus aureus ATCC 25923 infected neutropenic mouse thigh infection model at 51.2 mg/kg, ip administered every 24 hrs by 1-log killing experiment", "type": "functional", "details": "route intraperitoneal"}, "Streptococcus pneumoniae [10]": {"tested_on": "Streptococcus pneumoniae", "test": "AUC/MIC ratio of Streptococcus pneumoniae ATCC 10813 infected neutropenic mouse thigh infection model at 0.77 mg/kg, ip administered every 72 hrs by 1-log killing experiment", "type": "functional", "details": "route intraperitoneal"}, "Staphylococcus aureus [11]": {"tested_on": "Staphylococcus aureus", "test": "AUC/MBC ratio of Staphylococcus aureus ATCC 25923 infected neutropenic mouse thigh infection model at 185 mg/kg, ip administered every 72 hrs by 1-log killing experiment", "type": "functional", "details": "route intraperitoneal"}, "Staphylococcus aureus [12]": {"tested_on": "Staphylococcus aureus", "test": "AUC/MBC ratio of Staphylococcus aureus 31005 infected neutropenic mouse thigh infection model at 94.6 mg/kg, ip administered every 72 hrs by 1-log killing experiment", "type": "functional", "details": "route intraperitoneal"}, "Staphylococcus aureus [13]": {"tested_on": "Staphylococcus aureus", "test": "AUC/MIC ratio of methicillin-resistant Staphylococcus aureus infected neutropenic mouse thigh infection model at 53.5 mg/kg, ip administered every 24 hrs by 2-log killing experiment", "type": "functional", "details": "route intraperitoneal"}, "Staphylococcus aureus [14]": {"tested_on": "Staphylococcus aureus", "test": "AUC/MIC ratio of Staphylococcus aureus Smith infected neutropenic mouse thigh infection model at 148 mg/kg, ip administered every 72 hrs by 2-log killing experiment", "type": "functional", "details": "route intraperitoneal"}, "Staphylococcus aureus [15]": {"tested_on": "Staphylococcus aureus", "test": "AUC/MBC ratio of methicillin-resistant Staphylococcus aureus infected neutropenic mouse thigh infection model at 85 mg/kg, ip administered every 72 hrs by 2-log killing experiment", "type": "functional", "details": "route intraperitoneal"}, "Staphylococcus aureus [16]": {"tested_on": "Staphylococcus aureus", "test": "AUC/MIC ratio of Staphylococcus aureus ATCC 25923 infected neutropenic mouse thigh infection model at 160 mg/kg, ip administered every 72 hrs by static effect experiment", "type": "functional", "details": "route intraperitoneal"}, "Staphylococcus aureus [17]": {"tested_on": "Staphylococcus aureus", "test": "AUC/MIC ratio of Staphylococcus aureus 33591 infected neutropenic mouse thigh infection model at 74 mg/kg, ip administered every 72 hrs by static effect experiment", "type": "functional", "details": "route intraperitoneal"}, "Streptococcus pneumoniae [18]": {"tested_on": "Streptococcus pneumoniae", "test": "AUC/MIC ratio of Streptococcus pneumoniae ATCC 10813 infected neutropenic mouse thigh infection model at 1.54 mg/kg, ip administered every 24 hrs by 1-log killing experiment", "type": "functional", "details": "route intraperitoneal"}, "Staphylococcus aureus [19]": {"tested_on": "Staphylococcus aureus", "test": "AUC/MBC ratio of Staphylococcus aureus 307109 infected neutropenic mouse thigh infection model at 37 mg/kg, ip administered every 72 hrs by 2-log killing experiment", "type": "functional", "details": "route intraperitoneal"}, "Streptococcus pneumoniae [20]": {"tested_on": "Streptococcus pneumoniae", "test": "Antibacterial activity against Streptococcus pneumoniae 1199 by microdilution method", "type": "functional", "how_it_was_run": "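MIC and MBC were determined by CLSI broth microdilution, in duplicate on at least two occasions. Staphylococci were grown in Mueller-Hinton broth and agar; pneumococci were plated on sheep blood agar.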"}, "[21]": {"test": "Cmax in bacterial pathogen-infected neutropenic Swiss ICR mouse thigh infection model at 40 mg/kg, ip", "type": "ADME, organism-based", "set-up": "dose 40 mg/kg, route intraperitoneal", "details": "in vivo", "how_it_was_run": "(§1)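 Thigh-infected neutropenic mice received single intraperitoneal doses (2.5, 5, 10, 20, 40, 80 mg/kg; 0.2 ml/dose). Blood was drawn by retroorbital aspiration from groups of three mice at 0.5, 1, 2, 4, 6, 24, 48, 72 and 96 h. Plasma levels were measured by microbiologic assay with Bacillus subtilis (detection limit 0.10 mg/liter). Noncompartmental analysis was used: half-life by linear least-squares regression, AUC by trapezoidal rule.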"}, "Staphylococcus aureus [22]": {"tested_on": "Staphylococcus aureus", "test": "Antibacterial activity against Staphylococcus aureus ATCC 25923 in presence of 95% mouse serum ultrafiltrate", "type": "functional", "how_it_was_run": "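MIC determined in broth, heat-treated (100°C, 30 min) 95% mouse serum, and 95% mouse serum ultrafiltrate, using arithmetic dilutions of 0.02 mg/liter per tube. Protein binding estimated as (MIC in 95% serum − MIC in ultrafiltrate)/MIC in 95% serum.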"}, "Streptococcus pneumoniae [23]": {"tested_on": "Streptococcus pneumoniae", "test": "Bactericidal activity in Streptococcus pneumoniae ATCC 10813 infected non-neutropenic mouse thigh infection model assessed as drug level causing 1-log reduction of bacterial count at 2.03 mg/kg/6days", "type": "functional"}, "Streptococcus pneumoniae [24]": {"tested_on": "Streptococcus pneumoniae", "test": "Bactericidal activity in Streptococcus pneumoniae ATCC 10813 infected non-neutropenic mouse thigh infection model assessed as drug level causing 2-log reduction of bacterial count at 2.03 mg/kg/6days", "type": "functional"}, "[25]": {"test": "AUC in bacterial pathogen-infected neutropenic Swiss ICR mouse thigh infection model at 2.5 mg/kg, ip", "type": "ADME, organism-based", "set-up": "dose 2.5 mg/kg, route intraperitoneal", "details": "in vivo", "how_it_was_run": "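Single-dose serum PK in thigh-infected neutropenic mice; intraperitoneal dalbavancin (0.2 ml/dose) at 2.5–80 mg/kg. Blood from groups of three mice at 0.5–96 h by retroorbital aspiration; plasma level by Bacillus subtilis microbiologic assay (detection limit 0.10 mg/liter). Noncompartmental analysis; AUC by trapezoidal rule from mean concentrations, extrapolated to infinity.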"}, "[26]": {"test": "Half life in bacterial pathogen-infected neutropenic Swiss ICR mouse thigh infection model at 20 mg/kg, ip", "type": "ADME, organism-based", "set-up": "dose 20 mg/kg, route intraperitoneal", "details": "in vivo", "how_it_was_run": "as §1"}, "Streptococcus pneumoniae [27]": {"tested_on": "Streptococcus pneumoniae", "test": "Bactericidal activity against penicillin-susceptible Streptococcus pneumoniae ATCC 10813 infected neutropenic Swiss ICR mouse thigh infection model assessed as drug level causing 1-log reduction of bacterial count at 1.34 mg/kg, ip dosed every 24 hrs", "type": "functional", "details": "route intraperitoneal"}},
  "data": [
    {"smiles": "CN[C@H]1C(=O)N[C@@H]2Cc3ccc(cc3)Oc3cc4cc(c3O[C@@H]3O[C@H](C(=O)O)[C@@H](O)[C@H](O)[C@H]3NC(=O)CCCCCCCCC(C)C)Oc3ccc(cc3Cl)[C@@H](O)[C@@H]3NC(=O)[C@H](NC(=O)[C@@H]4NC(=O)[C@@H](NC2=O)c2cc(cc(O)c2Cl)Oc2cc1ccc2O)c1ccc(O)c(c1)-c1c(O[C@H]2O[C@H](CO)[C@@H](O)[C@H](O)[C@@H]2O)cc(O)cc1[C@@H](C(=O)NCCCN(C)C)NC3=O", "note": "[DALBAVANCIN]", "values": [
      {"measurement": "Activity", "setting": "Staphylococcus aureus [1]", "result": 31},
      {"measurement": "Activity", "setting": "Staphylococcus aureus [2]", "result": 128},
      {"measurement": "RatioAUC/MIC", "setting": "Staphylococcus aureus [3]", "result": 96.2},
      {"measurement": "RatioAUC/MIC", "setting": "Staphylococcus aureus [4]", "result": 374},
      {"measurement": "Ratio", "setting": "Staphylococcus aureus [5]", "result": 75},
      {"measurement": "Ratio", "setting": "Staphylococcus aureus [6]", "result": 66},
      {"measurement": "RatioAUC/MIC", "setting": "Streptococcus pneumoniae [7]", "result": 19.4},
      {"measurement": "RatioAUC/MIC", "setting": "Staphylococcus aureus [8]", "result": 121},
      {"measurement": "Ratio", "setting": "Staphylococcus aureus [9]", "result": 60},
      {"measurement": "RatioAUC/MIC", "setting": "Streptococcus pneumoniae [10]", "result": 1.6},
      {"measurement": "Ratio", "setting": "Staphylococcus aureus [11]", "result": 76.1},
      {"measurement": "Ratio", "setting": "Staphylococcus aureus [12]", "result": 163},
      {"measurement": "RatioAUC/MIC", "setting": "Staphylococcus aureus [13]", "result": 519},
      {"measurement": "RatioAUC/MIC", "setting": "Staphylococcus aureus [14]", "result": 254},
      {"measurement": "Ratio", "setting": "Staphylococcus aureus [15]", "result": 70},
      {"measurement": "RatioAUC/MIC", "setting": "Staphylococcus aureus [16]", "result": 274},
      {"measurement": "RatioAUC/MIC", "setting": "Staphylococcus aureus [17]", "result": 123},
      {"measurement": "RatioAUC/MIC", "setting": "Streptococcus pneumoniae [18]", "result": 8.7},
      {"measurement": "Ratio", "setting": "Staphylococcus aureus [19]", "result": 14.6},
      {"measurement": "MBC", "setting": "Streptococcus pneumoniae [20]", "result": 4, "unit": "ng/mL"},
      {"measurement": "MIC", "setting": "Streptococcus pneumoniae [20]", "result": 4, "unit": "ng/mL"},
      {"measurement": "Cmax", "setting": "[21]", "result": 385, "unit": "µg/mL"},
      {"measurement": "MIC", "setting": "Staphylococcus aureus [22]", "result": 500, "unit": "ng/mL"},
      {"measurement": "Activity", "setting": "Streptococcus pneumoniae [23]", "result": 2.35},
      {"measurement": "Activity", "setting": "Streptococcus pneumoniae [24]", "result": 2.66},
      {"measurement": "AUC", "setting": "[25]", "result": 98000, "unit": "ng·h/mL"},
      {"measurement": "half-life", "setting": "[26]", "result": 7.6, "unit": "h"},
      {"measurement": "Activity", "setting": "Streptococcus pneumoniae [27]", "result": 1.54}
    ]}
  ]
}
